{"source": "ChEMBL document CHEMBL1255300", "about": "“Pharmacodynamics of the antibacterial effect and emergence of resistance to tomopenem, formerly RO4908463/CS-023, in an in vitro pharmacokinetic model of Staphylococcus aureus infection” (Antimicrob Agents Chemother, 2008)", "key": {"Staphylococcus aureus [1]": {"test_system": "Staphylococcus aureus", "test": "T>MIC for 4-log drop in count in methicillin-resistant Staphylococcus aureus 33827 in in vitro pharmacokinetic model after 24 hrs using 10^8 CFU/ml inoculum", "format": "functional"}, "Staphylococcus aureus [2]": {"test_system": "Staphylococcus aureus", "test": "AUBKC (0 to 24 hrs) in methicillin-resistant Staphylococcus aureus 33827 infected in in vitro pharmacokinetic model at 750 mg, iv every 8 hrs using 10^6 CFU/ml inoculum", "format": "functional", "how_it_was_run": "(§1)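 Single-compartment dilutional in vitro PK model at 37°C in 10% Mueller-Hinton broth, stirred, flow 132 ml/h. […] Inoculum 10^6 CFU/ml added 45 min before dosing, or 10^8 CFU/ml run overnight. Viable counts with β-lactamase neutralisation. AUBKC by log-linear trapezoidal rule, at least triplicate.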"}, "Staphylococcus aureus [3]": {"test_system": "Staphylococcus aureus", "test": "AUBKC (0 to 48 hrs) in methicillin-sensitive Staphylococcus aureus 5956 infected in in vitro pharmacokinetic model at 1500 mg, iv every 8 hrs using 10^6 CFU/ml inoculum", "format": "functional", "how_it_was_run": "as §1"}, "Staphylococcus aureus [4]": {"test_system": "Staphylococcus aureus", "test": "AUBKC (0 to 48 hrs) in methicillin-resistant Staphylococcus aureus 33921 infected in in vitro pharmacokinetic model at 1500 mg, iv every 8 hrs using 10^6 CFU/ml inoculum", "format": "functional", "how_it_was_run": "as §1"}, "Staphylococcus aureus [5]": {"test_system": "Staphylococcus aureus", "test": "AUBKC (0 to 48 hrs) in methicillin-resistant Staphylococcus aureus 33922 infected in in vitro pharmacokinetic model at 1500 mg, iv every 8 hrs using 10^6 CFU/ml inoculum", "format": "functional", "how_it_was_run": "as §1"}, "Staphylococcus aureus [6]": {"test_system": "Staphylococcus aureus", "test": "Antibacterial activity against methicillin-resistant Staphylococcus aureus 33827 infected in in vitro pharmacokinetic model assessed as reduction in viable count at 750 mg, iv every 8 hrs measured after 12 hrs using 10^8 CFU/ml inoculum", "format": "functional", "how_it_was_run": "(§2)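 Single-compartment dilutional in vitro PK model, 10% Mueller-Hinton broth, 37°C, stirred, dilution 132 ml/h. […] Inoculum 10^6 CFU/ml (added 45 min pre-dose) or 10^8 CFU/ml (run overnight). Viable counts by spiral plating, beta-lactamase neutralization, detection limit 10^2 CFU/ml. At least triplicate.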"}, "Staphylococcus aureus [7]": {"test_system": "Staphylococcus aureus", "test": "Antibacterial activity against methicillin-resistant Staphylococcus aureus 33815 infected in in vitro pharmacokinetic model assessed as reduction in viable count at 750 mg, iv every 8 hrs measured after 12 hrs using 10^8 CFU/ml inoculum", "format": "functional", "how_it_was_run": "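PK model at 37°C in 10% MHB. […] A 0.5 McFarland suspension (1 ml) was added and the model run overnight to reach 10^8 CFU/ml before dosing. Counts were spiral-plated on nutrient agar with β-lactamase. Change in log CFU/ml was measured from time 0; at least triplicate.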"}, "Staphylococcus aureus [8]": {"test_system": "Staphylococcus aureus", "test": "Antibacterial activity against methicillin-resistant Staphylococcus aureus 33922 infected in in vitro pharmacokinetic model assessed as reduction in viable count at 750 mg, iv every 8 hrs measured after 24 hrs using 10^8 CFU/ml inoculum", "format": "functional"}, "Staphylococcus aureus [9]": {"test_system": "Staphylococcus aureus", "test": "Antibacterial activity against methicillin-resistant Staphylococcus aureus 33827 by broth dilution method", "format": "functional", "how_it_was_run": "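Standard CLSI broth dilution MIC.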"}, "Staphylococcus aureus [10]": {"test_system": "Staphylococcus aureus", "test": "AUBKC (0 to 24 hrs) in methicillin-resistant Staphylococcus aureus 33922 infected in in vitro pharmacokinetic model at 750 mg, iv every 8 hrs using 10^8 CFU/ml inoculum", "format": "functional", "how_it_was_run": "as §1"}, "Staphylococcus aureus [11]": {"test_system": "Staphylococcus aureus", "test": "AUBKC (0 to 48 hrs) in methicillin-resistant Staphylococcus aureus 33827 infected in in vitro pharmacokinetic model at 750 mg, iv every 8 hrs using 10^8 CFU/ml inoculum", "format": "functional", "how_it_was_run": "as §1"}, "Staphylococcus aureus [12]": {"test_system": "Staphylococcus aureus", "test": "T>MIC in methicillin-sensitive Staphylococcus aureus 5956 infected in vitro pharmacokinetic model at 1500 mg, iv every 8 hrs", "format": "functional"}, "Staphylococcus aureus [13]": {"test_system": "Staphylococcus aureus", "test": "AUBKC (0 to 48 hrs) in methicillin-resistant Staphylococcus aureus 33922 infected in in vitro pharmacokinetic model at 1500 mg, iv every 8 hrs using 10^8 CFU/ml inoculum", "format": "functional", "how_it_was_run": "as §1"}, "Staphylococcus aureus [14]": {"test_system": "Staphylococcus aureus", "test": "T>MIC in methicillin-resistant Staphylococcus aureus 33820 infected in vitro pharmacokinetic model at 1500 mg, iv every 8 hrs", "format": "functional"}, "Staphylococcus aureus [15]": {"test_system": "Staphylococcus aureus", "test": "Antibacterial activity against methicillin-resistant Staphylococcus aureus 33815 in in vitro pharmacokinetic model assessed as viable count at 2 times of MIC", "format": "functional", "how_it_was_run": "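Preexposure population analysis profile: model sample at time zero plated on nutrient agar with tomopenem at multiples of the MIC. Growth counted as log CFU/ml, detection limit 2 log10.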"}, "Staphylococcus aureus [16]": {"test_system": "Staphylococcus aureus", "test": "Antibacterial activity against methicillin-resistant Staphylococcus aureus 33829 in in vitro pharmacokinetic model assessed as viable count at 6 times of MIC", "format": "functional", "how_it_was_run": "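Preexposure population analysis: time-zero model samples plated on nutrient agar without drug and with drug at multiples of the 10% broth MIC. Growth reported as log CFU/ml, detection limit 2 log10.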"}, "Staphylococcus aureus [17]": {"test_system": "Staphylococcus aureus", "test": "Antibacterial activity against methicillin-sensitive Staphylococcus aureus 5956 infected in in vitro pharmacokinetic model assessed as reduction in viable count at 750 mg, iv every 8 hrs measured after 24 hrs using 10^6 CFU/ml inoculum", "format": "functional"}, "Staphylococcus aureus [18]": {"test_system": "Staphylococcus aureus", "test": "Antibacterial activity against methicillin-sensitive Staphylococcus aureus 5956 infected in in vitro pharmacokinetic model assessed as reduction in viable count at 750 mg, iv every 8 hrs measured after 36 hrs using 10^6 CFU/ml inoculum", "format": "functional"}, "Staphylococcus aureus [19]": {"test_system": "Staphylococcus aureus", "test": "Antibacterial activity against methicillin-resistant Staphylococcus aureus 33827 infected in in vitro pharmacokinetic model assessed as reduction in viable count at 750 mg, iv every 8 hrs measured after 48 hrs using 10^6 CFU/ml inoculum", "format": "functional", "how_it_was_run": "as §2"}, "Staphylococcus aureus [20]": {"test_system": "Staphylococcus aureus", "test": "Antibacterial activity against methicillin-resistant Staphylococcus aureus 33922 assessed as viable count at 4 times of MIC after 24 hrs using 10^6 CFU/ml inoculum", "format": "functional, organism-based"}, "Staphylococcus aureus [21]": {"test_system": "Staphylococcus aureus", "test": "T>MIC for static effect in methicillin-sensitive Staphylococcus aureus 5956 in in vitro pharmacokinetic model after 24 hrs using 10^6 CFU/ml inoculum", "format": "functional"}, "Staphylococcus aureus [22]": {"test_system": "Staphylococcus aureus", "test": "T>MIC for 2-log drop in count in methicillin-resistant Staphylococcus aureus 33815 in in vitro pharmacokinetic model after 24 hrs using 10^6 CFU/ml inoculum", "format": "functional"}, "Staphylococcus aureus [23]": {"test_system": "Staphylococcus aureus", "test": "T>MIC for 3-log drop in count in methicillin-resistant Staphylococcus aureus 33827 in in vitro pharmacokinetic model after 24 hrs using 10^6 CFU/ml inoculum", "format": "functional"}, "Staphylococcus aureus [24]": {"test_system": "Staphylococcus aureus", "test": "Antibacterial activity against methicillin-resistant Staphylococcus aureus 33921 infected in in vitro pharmacokinetic model assessed as reduction in viable count at 1500 mg, iv every 8 hrs measured after 24 hrs using 10^6 CFU/ml inoculum", "format": "functional", "how_it_was_run": "as §2"}, "Staphylococcus aureus [25]": {"test_system": "Staphylococcus aureus", "test": "Antibacterial activity against methicillin-resistant Staphylococcus aureus 33820 infected in in vitro pharmacokinetic model assessed as reduction in viable count at 1500 mg, iv every 8 hrs measured after 24 hrs using 10^6 CFU/ml inoculum", "format": "functional", "how_it_was_run": "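Single-compartment dilutional in vitro PK model, 37°C, stirred, in 10% Mueller-Hinton broth. […] Inoculum 10^6 CFU/ml from a 24-h plate culture was added 45 min before dosing. Viable counts by spiral plating on nutrient agar with β-lactamase neutralization. Log change was taken from time 0; detection limit 10^2 CFU/ml; at least triplicate.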"}, "Staphylococcus aureus [26]": {"test_system": "Staphylococcus aureus", "test": "Antibacterial activity against methicillin-resistant Staphylococcus aureus 33922 infected in in vitro pharmacokinetic model assessed as reduction in viable count at 1500 mg, iv every 8 hrs measured after 36 hrs using 10^6 CFU/ml inoculum", "format": "functional"}}, "note": "Calls of active or inactive are those of the source. The calls are words filed in the database; no cut-off is given here.", "data": [{"smiles": "C[C@@H](O)[C@H]1C(=O)N2C(C(=O)O)=C(S[C@H]3C[C@@H](C(=O)N4CC[C@H](NC(=O)CNC(=N)N)C4)N(C)C3)[C@H](C)[C@H]12", "note": "[TOMOPENEM]", "values": [{"measurement": "fT>MIC", "setting": "Staphylococcus aureus [1]", "result": 79.1, "unit": "%"}, {"measurement": "AUBC", "setting": "Staphylococcus aureus [2]", "result": 27.4, "unit": "log10CFU/ml.hr"}, {"measurement": "AUBC", "setting": "Staphylococcus aureus [3]", "result": 22.7, "unit": "log10CFU/ml.hr"}, {"measurement": "AUBC", "setting": "Staphylococcus aureus [4]", "result": 38.1, "unit": "log10CFU/ml.hr"}, {"measurement": "AUBC", "setting": "Staphylococcus aureus [5]", "result": 16.9, "unit": "log10CFU/ml.hr"}, {"measurement": "log10CFU/ml", "setting": "Staphylococcus aureus [6]", "result": 3.8}, {"measurement": "log10CFU/ml", "setting": "Staphylococcus aureus [7]", "result": 1.7}, {"measurement": "log10CFU/ml", "setting": "Staphylococcus aureus [8]", "result": 5}, {"measurement": "MIC", "setting": "Staphylococcus aureus [9]", "result": 2, "unit": "µg/mL"}, {"measurement": "AUBC", "setting": "Staphylococcus aureus [10]", "result": 71.5, "unit": "log10CFU/ml.hr"}, {"measurement": "AUBC", "setting": "Staphylococcus aureus [11]", "result": 87.9, "unit": "log10CFU/ml.hr"}, {"measurement": "fT>MIC", "setting": "Staphylococcus aureus [12]", "result": 100, "unit": "%"}, {"measurement": "AUBC", "setting": "Staphylococcus aureus [13]", "result": 124.7, "unit": "log10CFU/ml.hr"}, {"measurement": "fT>MIC", "setting": "Staphylococcus aureus [14]", "result": 98, "unit": "%"}, {"measurement": "log10CFU/ml", "setting": "Staphylococcus aureus [15]", "result": "<2"}, {"measurement": "log10CFU/ml", "setting": "Staphylococcus aureus [16]", "result": 2.7}, {"measurement": "log10CFU/ml", "setting": "Staphylococcus aureus [17]", "result": 4.3}, {"measurement": "log10CFU/ml", "setting": "Staphylococcus aureus [18]", "result": 4.5}, {"measurement": "log10CFU/ml", "setting": "Staphylococcus aureus [19]", "result": 3.3}, {"measurement": "Activity", "setting": "Staphylococcus aureus [20]", "result": "inactive"}, {"measurement": "fT>MIC", "setting": "Staphylococcus aureus [21]", "result": 6, "unit": "%"}, {"measurement": "fT>MIC", "setting": "Staphylococcus aureus [22]", "result": 12.5, "unit": "%"}, {"measurement": "fT>MIC", "setting": "Staphylococcus aureus [23]", "result": 43, "unit": "%"}, {"measurement": "log10CFU/ml", "setting": "Staphylococcus aureus [24]", "result": 4.2}, {"measurement": "log10CFU/ml", "setting": "Staphylococcus aureus [25]", "result": 4.2}, {"measurement": "log10CFU/ml", "setting": "Staphylococcus aureus [26]", "result": 4.2}]}]}
